In the library only some 4.4% were active in any assay of this set; here they are far more common.
TbMetRS inhib – blocks T. brucei methionyl-tRNA synthetase activity; purified T. brucei MetRS, ATP depletion, Kinase-Glo luminescence; inhibition, % at 11.9 µM; 360,000 tested, 0.4% active;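 active = inhibition above a per-plate cutoff of the control wells' mean inhibition plus 3 SD, cut at about 5.5% in these data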
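System: purified T. brucei MetRS enzyme / Detection: Kinase-Glo luciferase luminescence reporting remaining unconsumed ATP / Medium: HEPES buffer with MgCl2, KCl, DTT, spermine, BSA, pyrophosphatase / Replication: singlicate, one well per compound / Evaluation: percent inhibition relative to median high and low control wells / Schedule: 2 h aminoacylation at 25 °C after 15 min preincubation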
MsrA inhibitor – inhibitors of bovine MsrA. 360,000 tested, 0.75% active. inhibition, % at 15.5 µM. AID 651718. purified bovine MsrA, absorbance read-out; in the data active = inhibition above about 4.5%
AI-2 QS modul – modulators of Vibrio harveyi AI-2 quorum sensing system. Vibrio harveyi JMH597 AI-2 luminescence/OD600 ratio, 9 h; active compounds read low; strain lacks LuxN and CqsS sensors; 0 = neutral-control median. 300,000 tested, 0.4% active. activity change, % at 7.5 µM; in the data active = activity change below about -75%, passing the limit was not always enough;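 also: luminescence divided by OD600 gain over 9 h not by final OD600 alone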
AHR act – activators of human aryl hydrocarbon receptor; activation, % at 5 µM; 320,000 tested, 2.5% active; AHR-responsive luciferase reporter cells, luminescence; P35869; in the data active = activation above about 47%
Target sequence (P35869 whole entry, looked up): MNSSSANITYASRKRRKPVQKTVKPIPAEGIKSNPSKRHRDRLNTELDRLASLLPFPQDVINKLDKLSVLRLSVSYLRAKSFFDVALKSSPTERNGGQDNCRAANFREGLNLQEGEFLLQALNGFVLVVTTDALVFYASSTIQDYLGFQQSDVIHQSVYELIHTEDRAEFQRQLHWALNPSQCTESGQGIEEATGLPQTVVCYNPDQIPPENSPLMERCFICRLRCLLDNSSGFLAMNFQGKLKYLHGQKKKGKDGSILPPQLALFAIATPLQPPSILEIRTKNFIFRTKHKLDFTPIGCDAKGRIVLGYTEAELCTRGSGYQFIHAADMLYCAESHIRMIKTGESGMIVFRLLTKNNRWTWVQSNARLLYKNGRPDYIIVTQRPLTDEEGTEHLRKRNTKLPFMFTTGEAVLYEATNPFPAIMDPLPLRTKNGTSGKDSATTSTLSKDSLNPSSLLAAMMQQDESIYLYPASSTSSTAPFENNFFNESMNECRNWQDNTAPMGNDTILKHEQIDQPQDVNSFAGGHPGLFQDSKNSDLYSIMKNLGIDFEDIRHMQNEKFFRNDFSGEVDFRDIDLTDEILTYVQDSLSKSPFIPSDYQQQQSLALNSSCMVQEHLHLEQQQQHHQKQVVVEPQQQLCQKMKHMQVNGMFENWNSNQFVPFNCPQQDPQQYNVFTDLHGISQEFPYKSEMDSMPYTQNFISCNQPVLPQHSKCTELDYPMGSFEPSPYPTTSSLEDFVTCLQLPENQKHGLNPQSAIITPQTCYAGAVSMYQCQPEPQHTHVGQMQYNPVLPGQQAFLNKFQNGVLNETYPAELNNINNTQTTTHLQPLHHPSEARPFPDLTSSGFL
HTR2A ag – mouse HTR2A agonism via beta-arrestin recruitment; P35363; CHO-K1 mHTR2A beta-arrestin complementation, luminescence; percent of 30 µM serotonin response; activation, % at 7.6 µM; 360,000 tested, 0.66% active; AID 624169;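 active = activation above a run cutoff, the mean activation of all tested compounds plus 3 SD, cut at about 14% in these data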
MsrA act – activators of bovine methionine sulfoxide reductase A; purified bovine MsrA, absorbance read-out; activation, % at 10.6 µM; 360,000 tested, 0.3% active; AID 602163; in the data active = activation above about 7.5%
MsrA activ conf – confirmation of bovine methionine sulfoxide reductase A activators | activation, % at 10.6 µM | 1,000 tested, 12% active | purified bovine MsrA, absorbance read-out | shares compounds with MsrA act; in the data active = activation above about 4%;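 also: enzyme coupled to thioredoxin and thioredoxin reductase with NADPH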
Large screens that a line does not name were inactive (follow-up assays come after a bar, where shown).

COc1ccc(C(=O)NC(=O)CSc2n[nH]c(N)n2)cc1	none (no result: AI-2 QS modul)
CC(=O)Nc1cccc(OCCCNC(=O)c2ccc(F)cc2)c1	MsrA act 9.0 | MsrA activ conf inactive
Oc1c(Cl)cc(Cl)cc1C1=NNC(c2ccc(Cl)cc2)C1 (stereo not drawn)	none (no result: MsrA inhibitor, AI-2 QS modul, AHR act)
CC1=C(c2ccccc2)C(=O)C(C)(C)CC1=O	none (no result: TbMetRS inhib, AI-2 QS modul, AHR act, HTR2A ag, MsrA act)
Cc1no[n+]([O-])c1COc1cccc(/C=N/Nc2nncn2N)c1	MsrA act 11.9 | MsrA activ conf inactive
COc1ccc(NC(=O)C(=O)NCC(c2ccco2)N2CCc3ccccc3C2)cc1OC (stereo not drawn)	none
CCc1cc(C(=O)Cc2ccc(F)cc2)c(O)cc1O	none
Cn1ncc2c(=O)n(CC(=O)NC34CC5CC(CC(C5)C3)C4)cnc21	MsrA act 9.0 (no result: AI-2 QS modul) | MsrA activ conf inactive
O=C(CSc1ccc2ccccc2n1)N/N=C/c1ccccc1O	none (no result: AHR act)
Cn1c(CO)cnc1SCC(=O)c1ccc(Br)cc1	MsrA act 13 | MsrA activ conf inactive
Cc1ccc(C)c2nc3sc(C(=O)N4CCOCC4)c(N)c3cc12	MsrA act 8.8 | MsrA activ conf 4.9
COCCNC(=O)c1c(N)[nH]c(C(=O)c2ccc(Br)cc2)c1-c1ccc(Br)cc1	none (no result: TbMetRS inhib, AI-2 QS modul, AHR act, HTR2A ag, MsrA act)
c1cc(SSc2ccncc2)ccn1	MsrA act 10.2 | MsrA activ conf inactive
O=c1c2ccccc2sn1-c1ccccc1	MsrA act 12 | MsrA activ conf 13
CC(C)C[C@H]1COc2cc(N3CC[C@@H](O)C3)ccc2S(=O)(=O)N1	MsrA act 9.9 (no result: AI-2 QS modul, AHR act) | MsrA activ conf inactive
COc1cc2cc(C(=O)N3CCOCC3)cc(-c3ccc(C)cc3)c2cc1OC	none
CN(C)c1nc(OCCNC(=O)Nc2ccccc2)nc(N2CCOCC2)n1	MsrA act 16 (no result: AHR act) | MsrA activ conf inactive
COc1cccc(NC(=O)C(C)OC(=O)c2n[nH]c3ccccc23)c1 (stereo not drawn)	MsrA act 16 (no result: AI-2 QS modul) | MsrA activ conf inactive
CCOC(=O)N1CCN(C(=O)c2oc3ccc(S(=O)(=O)N(CC)CC)cc3c2C)CC1	none
O=C(N[C@H](Cc1ccccc1)C(=O)N1CCN(c2ccc(Cl)cn2)CC1)[C@H]1O[C@@H](n2ccc(=O)[nH]c2=O)[C@H](O)[C@@H]1O	none (no result: TbMetRS inhib, AI-2 QS modul, AHR act, HTR2A ag, MsrA act)
COc1ccccc1C(=O)N1CCN(C(=O)[C@H]2O[C@@H](n3cnc(C(N)=O)n3)[C@H](O)[C@@H]2O)CC1	none (no result: TbMetRS inhib, AI-2 QS modul, AHR act, HTR2A ag, MsrA act)
C[C@@H]1CN([C@@H](C)CO)C(=O)CCCn2cc(nn2)CO[C@H]1CN(C)C(=O)Nc1cccc(Oc2ccccn2)c1	none (no result: TbMetRS inhib, AI-2 QS modul, AHR act, HTR2A ag, MsrA act)
CC12CN(C(=O)c3ccccc3)C3(C#N)CC1CCC23C (stereo not drawn)	MsrA act 13.5 | MsrA activ conf inactive
COc1ccc(-c2sc3cc(OC)c(OC)cc3c2C#CCO)cc1	none (no result: AI-2 QS modul)
O=C(CC1CCCCC1)Nc1ccc(-c2ccc3nncn3n2)cc1	MsrA act 7.7 | MsrA activ conf inactive
COc1ccc(C(=O)N/N=C/C(Br)=C/c2ccccc2)cc1	none
CC(=O)Nc1ccc2c(=O)n(-c3ccccc3)sc2c1	MsrA act 7.7 (no result: AI-2 QS modul, AHR act) | MsrA activ conf inactive
CCN(CC)C(=O)C1=C(C)N(Cc2ccc(F)cc2)C(=O)C(CC(=O)NC(c2ccccc2)c2ccccc2)C1 (stereo not drawn)	none (no result: AI-2 QS modul, AHR act)
COc1ccc(F)cc1CN1CCN(C(=O)c2ccc(S(=O)(=O)N3CCCCCC3)cc2)CC1	none (no result: AI-2 QS modul, AHR act)
Cc1c(N=C2NN=C(c3ccc(Cl)cc3)CS2)c(=O)n(-c2ccccc2)n1C	none
COc1ccc(NCc2ccccc2[N+](=O)[O-])cc1OC	none
Cn1c(SCCOc2ccccc2Cl)nnc1-c1ccncc1	MsrA act 8.5 | MsrA activ conf inactive
Cc1[nH]c(C)c2c(=O)n(Cc3ccc(Cl)cc3)ncc12	MsrA act 14 | MsrA activ conf inactive
O=C(Nc1nc2ccc(Cl)cc2s1)C1CCCO1 (stereo not drawn)	none
CCCOC(=O)c1ccc(NC(=O)CN(C)Cc2cccs2)cc1	MsrA act 9.9 | MsrA activ conf inactive
O=C(NC1CCCC1)[C@@H]1CCCN1C(=O)[C@@H](NC(=O)N1CCOCC1)c1ccccc1	none (no result: TbMetRS inhib, AI-2 QS modul, AHR act, HTR2A ag, MsrA act)
COc1ccc(CSCC(=O)Nc2ccc(S(=O)(=O)N3CCCCCC3)cc2)cc1	MsrA act 8.8 | MsrA activ conf inactive
COc1ccc(/C(C)=N/Nc2cccc(C(=O)O)c2)cc1OC	none
CCN1CCN(C2=C(NS(=O)(=O)c3ccc(Br)cc3)C(=O)c3ccccc3C2=O)CC1	MsrA act 8.2 | MsrA activ conf inactive
CCOC(=O)[C@]12Cc3c(cc(OC)c(OC)c3OC)[C@H]1N(C1CCCCC1)C(=O)c1cc(OC)ccc12	none (no result: AI-2 QS modul, AHR act)
Cc1ccc(NC(=S)N/N=C/c2ccc([N+](=O)[O-])s2)cc1	AI-2 QS modul inconclusive, MsrA act 9.2 | MsrA activ conf inactive
O=C(c1ccccc1)N1CCN(C(=O)c2cc3ccccc3o2)CC1	MsrA act 7.7 | MsrA activ conf inactive
O=c1c2ccccc2sn1-c1cccc(Cl)c1	MsrA act 12 (no result: AI-2 QS modul, AHR act) | MsrA activ conf 5.8
CCNC(=O)C1CCCN1C(=O)C(CCCN=C(N)N)NC(=O)C(CC(C)C)NC(=O)C(Cc1cn(Cc2ccccc2)cn1)NC(=O)C(Cc1ccc(O)cc1)NC(=O)C(CO)NC(=O)C(Cc1c[nH]c2ccccc12)NC(=O)C(Cc1cnc[nH]1)NC(=O)C1CCC(=O)N1 (stereo not drawn)	none (no result: MsrA inhibitor)
COC(=O)[C@@]1(Cc2ccc(F)cc2)[C@@H]2[C@@H](CC(=O)[C@H]2CC(=O)C(=O)N(C)C)CN1C(=O)c1ccccc1	none (no result: MsrA inhibitor, AI-2 QS modul)
Cc1ccc(NC(=O)Cc2nn(C)c(=O)c3ccccc23)cc1F	none
COCCOC(=O)CSc1ncccc1-c1nc2cc(C)c(C)cc2[nH]1	none
COCCN(Cc1ccccc1)C(=O)C1CCN(S(=O)(=O)c2ccc3c(c2)OCCO3)CC1	none (no result: AI-2 QS modul)
O=C(COc1ccc2cc(Br)ccc2c1)N1CCOCC1	MsrA act 13.1 (no result: AI-2 QS modul) | MsrA activ conf inactive
O=C(O)CCC(=O)c1ccc(C2CCCCCC2)cc1	MsrA act 13.1 (no result: AI-2 QS modul, AHR act) | MsrA activ conf inactive
N#Cc1ccccc1NC(=O)CN1C(=O)NC(Cc2c[nH]c3ccccc23)C1=O (stereo not drawn)	AHR act 78, MsrA act 8.0 (no result: AI-2 QS modul) | MsrA activ conf 5.4
O=C1c2ccccc2-c2nnc(-c3ccccc3)cc21	MsrA act 9.4 | MsrA activ conf 4.0
COc1ccccc1CNC(=O)CCNC(=O)Cn1cnc2ccccc2c1=O	MsrA act 8.8 | MsrA activ conf inactive
Cc1c(C(=O)N2CC(C)OC(C)C2)[nH]c2ccc(Br)cc12 (stereo not drawn)	none (no result: AHR act)
CCc1ccc(CN(C)Cc2nc(COc3ccccc3)no2)nc1	MsrA act 7.9 | MsrA activ conf inactive
Nc1nc(N)c(N=Nc2ccc(Cl)cc2)c(=O)[nH]1	none

Assay outcomes as filed in PubChem BioAssay.
